We go through 32 compounds from PubChem BioAssay AID624056 (Southern Research Specialized Biocontainment Screening …, 2012).

“And” between values parts separate entries of the source, which are not always exact repeats. Equal entries are not always repeated. The source made the active and inactive calls.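 Rule for the calls: active = compounds specific to the target that block phage lysis by more than 30% when retested across doses; inactive = the rest, not confirmed on retesting.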

One assay deals with E. coli EV36 T7 phage lysis inhibition, OD600. Kind of assay: E. coli EV36 sensitization to T7 phage – EV36 K1 hybrid, OD600, round 7, dose response (AID 624056).
Settings: not given
In short, it runs like this: (§1)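 Test system: Escherichia coli strain EV36, a K1 capsule/K-12 hybrid | Amount: 1:100 dilution of overnight culture | Buffer or medium: LB broth | Reagent: T7 bacteriophage | Dosing: Two-fold dilution series, 1% DMSO | Schedule: 1.5 h compound at 37 °C, 3 h after phage | Signal: OD600 absorbance | Measure: Phage-driven lysis of unencapsulated bacteria from OD600 change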
For the compound `CCCCOc1ccc(-c2cc(NC(=O)c3c(F)cccc3F)c(C(=O)O)s2)cc1`, the IC50 (as a rule, the concentration at which inhibition is half-maximal) is 290 nM. On to `O=C(Nc1cc(-c2ccc(OCC(F)(F)F)cc2)sc1C(=O)O)c1ccc(Br)o1`, for which the IC50 is 330 nM. Regarding `O=C(Nc1cc(-c2ccc(OCCC(F)(F)F)cc2)sc1C(=O)O)c1ccc(Br)o1`, the IC50 was 320 nM. On the same count and under the same terms, the figure for `CCCOc1ccc(-c2cc(NC(=O)c3c(F)cc(F)cc3F)c(C(=O)O)s2)cc1` is 530 nM; for `O=C(O)c1sc(-c2ccc(OCCCC(F)(F)F)cc2)cc1NC(=O)c1c(F)cc(F)cc1F` it is below 650 nM. The same measure, in the same setting: the figure for `O=C(O)c1sc(-c2ccc(OC(F)(F)F)cc2)cc1NC(=O)c1c(F)cccc1F` is 1360 nM. As for `CCCCOc1ccc(-c2cc(NC(=O)c3ccc(Br)o3)c(C(=O)O)s2)cc1`, the IC50 was 320 nM. As for `[N-]=[N+]=NCCOc1ccc(-c2cc(NC(=O)c3c(F)cccc3F)c(C(=O)O)s2)cc1`, the IC50 was 310 nM. Still for that read-out and setting: the figure for `CCOc1ccc(-c2cc(NC(=O)c3c(F)cccc3F)c(C(=O)O)s2)cc1` is 410 nM. For `O=C(Nc1cc(-c2ccc(OCCCC(F)(F)F)cc2)sc1C(=O)O)c1ccc(Br)o1`, the IC50 was 480 nM.

In the case of `O=C(O)c1sc(-c2ccc(OCCC(F)(F)F)cc2)cc1NC(=O)c1c(F)cc(F)cc1F`, the IC50 was 440 nM. Regarding `O=C(Nc1cc(-c2ccc(OC(F)(F)F)cc2)sc1C(=O)O)c1ccc(Br)o1`, the IC50 is 1170 nM.

Regarding `CCOc1ccc(-c2cc(NC(=O)c3c(F)cc(F)cc3F)c(C(=O)O)s2)cc1`, the IC50 is 1830 nM. Take `CCCc1ccc(-c2cc(NC(=O)c3cc(Br)c(Br)o3)c(C(=O)O)s2)cc1`: the IC50 is 2350 nM. In the case of `O=C(O)c1sc(-c2ccc(OCCCC(F)(F)F)cc2)cc1NC(=O)c1c(F)cccc1F`, the IC50 is 90 nM. Turning to `CCCc1ccc(-c2cc(NC(=O)c3c(F)cccc3F)c(C(=O)O)s2)cc1`, the IC50 was 560 nM.

Take `CCCc1ccc(-c2cc(NC(=O)c3c(F)cc(F)cc3F)c(C(=O)O)s2)cc1`: the IC50 was 1520 nM. For the compound `O=C(O)c1sc(-c2ccc(OCC(F)(F)F)cc2)cc1NC(=O)c1c(F)cccc1F`, the IC50 is 350 nM. As for `O=C(O)c1sc(-c2ccc(OCCC(F)(F)F)cc2)cc1NC(=O)c1c(F)cccc1F`, the concentration for half-maximal inhibition (IC50) is 50 nM.

Consider `CCOc1ccc(-c2cc(NC(=O)c3c(F)cccc3C(F)(F)F)c(C(=O)O)s2)cc1`, for which the IC50 was 2650 nM. As for `CCCCOc1ccc(-c2cc(NC(=O)c3c(F)cc(F)cc3F)c(C(=O)O)s2)cc1`, the IC50 was 330 nM. Turning to `CCCc1ccc(-c2cc(NC(=O)c3ccc(Br)o3)c(C(=O)O)s2)cc1`, the IC50 was 340 nM.

`O=C(O)c1sc(-c2ccc(OCC(F)(F)F)cc2)cc1NC(=O)c1c(F)cc(F)cc1F`: the IC50 was 1880 nM. Take `O=C(Nc1ccncc1)c1ccc2ncsc2c1`: the IC50 was 660 nM. Take `CCCCOc1ccc(-c2cc(NC(=O)c3cc(Br)c(Br)o3)c(C(=O)O)s2)cc1`: the IC50 was 960 nM.

Test system in the next assay: not listed separately
Described as above. Particulars: E. coli EV36 T7 phage lysis inhibition, OD600; at 5 µM (top of the series). Put shortly:
as §1
For `O=C(Nc1cc(-c2ccc(OC(F)(F)F)cc2)sc1C(=O)O)c1cccc(F)c1`, the phage lysis inhibition was 75.5% (inactive).

Take `O=C(Nc1cc(-c2ccc(OCCCC(F)(F)F)cc2)sc1C(=O)O)c1cc(Br)c(Br)o1`: the phage lysis inhibition was -21.6% (inactive) and -21.4% (inactive).

In the case of `O=C(NCc1ccncc1)c1ccc2ncsc2c1`, the phage lysis inhibition was 123% (inactive). In the case of `CC(C)(C)c1ccc(-c2cc(NC(=O)c3ccc(Br)s3)c(C(=O)O)s2)cc1`, the phage lysis inhibition was -11.6% (inactive). For `O=C(NCCc1ccncc1)c1ccc2ncsc2c1`, the phage lysis inhibition was 124% (inactive). On the same count and under the same terms, to `O=C(Nc1cc(-c2ccc(OC(F)(F)F)cc2)sc1C(=O)O)c1cc2ccccc2o1` belongs 2.17% (inactive); to `O=C(NC1CCNCC1)c1ccc2ncsc2c1`, 121% (inactive); to `O=C(Nc1ccncc1)c1ccc2ncsc2c1`, 126% (inactive).
